# Experiments:
# [1] = Cytotoxicity against human HuH7 cells assessed as viable cells after 6 days by XTT assay; type: functional; conditions: Huh-7, 144 h
# Procedure, shortened: (§1)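 Cells seeded at 2 × 10⁴ cells/well in 96-well plates; test substances added next day in duplicate. CC50 is the concentration giving 50% viability relative to untreated control cells. Positive control included.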
# [2] = system: MT4; assay: Cytotoxicity against human MT4 cells assessed as viable cells after 6 days by XTT assay; type: functional; conditions: MT4, 144 h; procedure, shortened: as §1
# [3] = Chemical reactivity of the compound in aqueous HCl assessed as reaction rate; type: physicochemical; conditions: buffer
# Procedure, shortened: (§2)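 Compound dissolved in 2 M HCl at room temperature; reaction followed spectrophotometrically at 318 nm and by LC-HRESIMS. First-order rate constant k (min⁻¹) and t1/2 (min) derived from the decay.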
# [4] = Half life of the compound in aqueous HCl; type: physicochemical; procedure, shortened: as §2
# [5] = Half life of the compound in phosphate buffer at pH 5.4 in presence of cysteine; type: ADME; conditions: phosphate buffer with cysteine
# [6] = Drug level in phosphate buffer treated with (3S,7R)-Illudin M at pH 5.4 in presence of cysteine; type: physicochemical
# Procedure, shortened: (§3)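 Compound was incubated with L-cysteine in 50 mM buffer at pH 5.4 at room temperature. The reaction was followed for 3 h by UV absorbance at 318 nm and by LC-HRESIMS (C18, 10−90% aqueous MeCN gradient). Reaction half-life was taken from the time course.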
# [7] = Drug level in phosphate buffer treated with (3S,7S)-Illudin M at pH 5.4 in presence of cysteine; type: physicochemical; procedure, shortened: as §3
SMILES,CC50 [1] [nM],CC50 [2] [nM],K [3] [×10⁻³ /min],half-life [4] [min],further results
COc1nc(N)nc2c1ncn2[C@@H]1O[C@H](COP(=O)(N[C@H](C)C(=O)OCC(C)(C)C)Oc2ccc3ccccc3c2)[C@@H](O)[C@@]1(C)O (stereo partly drawn),3000,3000,–,–,–
CC1=C2C(=CC(C)(C)[C@@H]2O)C(=O)[C@@](C)(O)C12CC2,380,14,12,38,half-life [5]: 5.6 min
CC1=C2C(=C[C@@](C)(CO)[C@@H]2O)C(=O)[C@@](C)(O)C12CC2,98,23,–,–,–
Cc1c(O)c2c(c(C)c1CCO)[C@H](O)C(C)(C)[C@H]2SC[C@H](N)C(=O)O,–,–,–,–,Drug metabolism [6]: metabolite_detected
CC1=CC2=C[C@@](C)(CO)C[C@@H]2[C@@](C)(O)C12CC2,> 400000,> 400000,–,–,–
CC1=C2C(=CC(C)(C)[C@H]2O)C(=O)[C@@](C)(O)C12CC2,1300,120,4.1,170,half-life [5]: 27 min
Cc1c(O)c2c(c(C)c1CCO)[C@H](O)C(C)(C)[C@@H]2SC[C@H](N)C(=O)O,–,–,–,–,Drug metabolism [6]: metabolite_detected
Cc1c(O)c2c(c(C)c1CCO)[C@@H](O)C(C)(C)[C@H]2SC[C@H](N)C(=O)O,–,–,–,–,Drug metabolism [7]: metabolite_detected
CC1(C)C=C2C=C(CO)C3(CC3)[C@](C)(O)[C@H]2C1,240000,110000,–,–,–
CC1=C2C(=CC(C)(C)[C@@H]2O)C(=O)[C@](C)(O)C12CC2 [ILLUDIN M],–,–,4.7,147,–

# Reference: ChEMBL document CHEMBL3739411, “Cytotoxic Illudane Sesquiterpenes from the Fungus Granulobasidium vellereum (Ellis and Cragin) Jülich” (J Nat Prod, 2015)
